Consider three compounds from ChEMBL document CHEMBL1275351, “Novel spirotetracyclic zwitterionic dual H(1)/5-HT(2A) receptor antagonists for the treatment of sleep disorders” (J Med Chem, 2010).

The subject of data set [1] is Rattus norvegicus. The data set is described as follows: Ex vivo displacement of [3H]ketanserin from 5HT2A receptor in Sprague-Dawley rat cerebral cortex at 1 mg/kg, po by imaging analysis. The data set is classed as functional. The method in brief:
(§1)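 Rats were dosed orally (vehicle 0.5% HPMC) and brains removed 2 h later. 14 μm coronal sections were incubated with 1 nM [3H]ketanserin in 50 mM Tris-HCl with 10 mM MgCl2, pH 7.5, for 10 min at room temperature. Nonspecific binding with 10 μM mianserin. Phosphoimager read after 7 days; occupancy measured in cortex.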

For data set [2], the target named is 5-hydroxytryptamine receptor 2A (Homo sapiens, UniProt P28223). The data set is described as follows: Antagonist activity at human 5HT2A receptor expressed in HEK cells assessed as inhibition of intracellular calcium accumulation by aequorin assay. The class given is functional, cell-based, HEK293.
Data set [3] concerns the target T1, 5-hydroxytryptamine receptor 2C (Homo sapiens, UniProt P28335).
T1 sequence (P28335 whole entry): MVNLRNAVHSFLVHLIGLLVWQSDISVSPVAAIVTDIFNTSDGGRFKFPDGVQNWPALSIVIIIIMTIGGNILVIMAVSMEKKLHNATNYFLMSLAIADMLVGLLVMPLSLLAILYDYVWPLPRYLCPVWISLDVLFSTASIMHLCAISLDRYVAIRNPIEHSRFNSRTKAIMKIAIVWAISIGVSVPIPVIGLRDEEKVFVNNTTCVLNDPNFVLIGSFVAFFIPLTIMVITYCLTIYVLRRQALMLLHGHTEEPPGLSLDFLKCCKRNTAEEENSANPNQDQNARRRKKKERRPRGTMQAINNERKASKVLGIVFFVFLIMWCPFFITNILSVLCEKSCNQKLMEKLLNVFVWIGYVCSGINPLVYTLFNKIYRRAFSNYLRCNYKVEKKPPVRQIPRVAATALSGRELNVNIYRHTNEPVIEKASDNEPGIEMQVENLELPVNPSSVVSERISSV
Put plainly: Antagonist activity at human 5HT2C receptor expressed in human SH-SY5Y cells by FLIPR assay. The class given is functional, cell-based.

Data set [4] is described as follows: Blood clearance in Sprague-Dawley rat at 1 mg/kg, iv and 3 mg/kg, po. The data set is classed as ADME, organism-based. The conditions noted are these: whole blood. The essentials:
(§2)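 Male Sprague-Dawley rats, cassette dosing. Compounds were given as an iv bolus and as an oral suspension. Blood samples were taken at intervals up to 24 h, processed by protein precipitation and analysed by HPLC-MS/MS.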

Data set [5] is described as follows: Volume of distribution at steady state in Sprague-Dawley rat at 1 mg/kg, iv and 3 mg/kg, po. The class given is ADME, organism-based. The conditions noted are these: in vivo, read-out: Vdss. The essentials:
as §2

A short description of data set [6]: Half life in Sprague-Dawley rat at 1 mg/kg, iv and 3 mg/kg, po. The class given is ADME, organism-based. The conditions noted are these: in vivo. The method in brief:
as §2

The nature of data set [7]: Oral bioavailability in Sprague-Dawley rat at 3 mg/kg. The data set is classed as ADME, organism-based. The conditions noted are these: in vivo. The essentials:
as §2

Data set [8] is described as follows: Ratio of drug level in brain to blood in Sprague-Dawley rat at 1 mg/kg, iv and 3 mg/kg, po. The data set is classed as ADME, organism-based. The following applies: read-out: BBR. The essentials: (§3)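 Male Sprague-Dawley rats, cassette dosing, iv bolus or oral suspension. Blood and brain levels were measured by protein precipitation and HPLC-MS/MS. Brain:blood ratio was taken from AUC0-8h after oral dosing, or at 1 h after iv dosing for one compound.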

In data set [9] the test system is Rattus norvegicus. Put plainly: Hypnotic activity in Sprague-Dawley rat assessed as total sleep time at 1 mg/kg, po administered during active phase. The class given is functional. The method in brief:
(§4)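 Male Sprague-Dawley rats (275-300 g) carried implanted telemetric EEG/EMG transmitters and were used 3 weeks after surgery. Oral dosing (2 mL/kg) was given 6 h after lights off (CT18) in a randomized crossover versus vehicle. Recording ran for 5 h in 10 s epochs scored by FFT. n = 8, mean ± SEM; one-way ANOVA with Dunnett's test.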

In data set [10] the test system is Rattus norvegicus. The data set is described as follows: Hypnotic activity in Sprague-Dawley rat assessed as non-rapid eye movement sleep at 3 mg/kg, po administered during active phase. The data set is classed as functional. The method in brief:
as §4

Data set [11] deals with Rattus norvegicus. The data set is described as follows: Hypnotic activity in Sprague-Dawley rat assessed as rapid eye movement sleep at 1 mg/kg, po administered during active phase. The data set is classed as functional. The essentials: as §4
The nature of data set [12]: Cmax in Sprague-Dawley rat hypnotic model at 3 mg/kg, po administered during active phase measured after 2 hrs. Also noted: dose 3 mg/kg, route oral. The conditions noted are these: in vivo. The data set is classed as ADME, organism-based.
Data set [13] is described as follows: Plasma concentration at Tmax in Sprague-Dawley rat hypnotic model at 1 mg/kg, po administered during active phase. Also noted: dose 1 mg/kg, route oral. The class given is ADME, organism-based.
Data set [14] is described as follows: Plasma concentration at Tmax in Sprague-Dawley rat hypnotic model at 3 mg/kg, po administered during active phase. The data set is classed as ADME, organism-based. Also noted: dose 3 mg/kg, route oral.
The nature of data set [15]: Plasma concentration at Tmax in Sprague-Dawley rat hypnotic model at 10 mg/kg, po administered during active phase. The data set is classed as ADME, organism-based. Also noted: dose 10 mg/kg, route oral.
The subject of data set [16] is Rattus norvegicus. Put plainly: Ex vivo displacement of [3H]ketanserin from 5HT2A receptor in Sprague-Dawley rat cerebral cortex at 3 mg/kg, po by imaging analysis. The data set is classed as functional. The essentials: as §1
In data set [17] the test system is Rattus norvegicus. Put plainly: Ex vivo displacement of [3H]ketanserin from 5HT2A receptor in Sprague-Dawley rat cerebral cortex at 10 mg/kg, po by imaging analysis. The data set is classed as functional. The method in brief: as §1
Data set [18] relates to Rattus norvegicus. Put plainly: Ex vivo displacement of [3H]pyrilamine from histamine H1 receptor in Sprague-Dawley rat cerebral cortex at 1 mg/kg, po by imaging analysis. The data set is classed as functional. The essentials:
(§5)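 Rats were dosed orally (vehicle 0.5% HPMC) and brains removed 2 h later. 14 μm coronal sections were incubated with 1 nM [3H]pyrilamine in 50 mM Tris-HCl, pH 7.5, for 10 min at room temperature. Nonspecific binding with 10 μM pyrilamine. Phosphoimager read after 7 days; occupancy measured in cortex.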

The subject of data set [19] is Rattus norvegicus. The data set is described as follows: Ex vivo displacement of [3H]pyrilamine from histamine H1 receptor in Sprague-Dawley rat cerebral cortex at 3 mg/kg, po by imaging analysis. The data set is classed as functional. The method in brief: as §5
The test system of data set [20] is Rattus norvegicus. The data set is described as follows: Ex vivo displacement of [3H]pyrilamine from histamine H1 receptor in Sprague-Dawley rat cerebral cortex at 10 mg/kg, po by imaging analysis. The class given is functional. The method in brief: as §5
Data set [21] can be described thus: Blood clearance in Sprague-Dawley rat at 0.5 mg/kg, iv and 1 mg/kg, po. The class given is ADME, organism-based. The following applies: whole blood. The method in brief:
as §2

Data set [22] is described as follows: Volume of distribution at steady state in Sprague-Dawley rat at 0.5 mg/kg, iv and 1 mg/kg, po. The data set is classed as ADME, organism-based. The following applies: in vivo, read-out: Vdss. The essentials:
as §2

Data set [23] is described as follows: Half life in Sprague-Dawley rat at 0.5 mg/kg, iv and 1 mg/kg, po. The following applies: in vivo. The data set is classed as ADME, organism-based. The method in brief: as §2
The nature of data set [24]: Oral bioavailability in Sprague-Dawley rat at 1 mg/kg. The class given is ADME, organism-based. The conditions noted are these: in vivo. The essentials: as §2
Data set [25] can be described thus: Ratio of drug level in brain to blood in Sprague-Dawley rat at 0.5 mg/kg, iv and 1 mg/kg, po. The data set is classed as ADME, organism-based. The following applies: read-out: BBR. The method in brief: as §3
The nature of data set [26]: Cmax in Sprague-Dawley rat hypnotic model at 1 mg/kg, po administered during active phase measured after 2 hrs. The data set is classed as ADME, organism-based. Also noted: dose 1 mg/kg, route oral. The following applies: in vivo.

5-hydroxytryptamine receptor 2A, sequence (P28223 whole entry): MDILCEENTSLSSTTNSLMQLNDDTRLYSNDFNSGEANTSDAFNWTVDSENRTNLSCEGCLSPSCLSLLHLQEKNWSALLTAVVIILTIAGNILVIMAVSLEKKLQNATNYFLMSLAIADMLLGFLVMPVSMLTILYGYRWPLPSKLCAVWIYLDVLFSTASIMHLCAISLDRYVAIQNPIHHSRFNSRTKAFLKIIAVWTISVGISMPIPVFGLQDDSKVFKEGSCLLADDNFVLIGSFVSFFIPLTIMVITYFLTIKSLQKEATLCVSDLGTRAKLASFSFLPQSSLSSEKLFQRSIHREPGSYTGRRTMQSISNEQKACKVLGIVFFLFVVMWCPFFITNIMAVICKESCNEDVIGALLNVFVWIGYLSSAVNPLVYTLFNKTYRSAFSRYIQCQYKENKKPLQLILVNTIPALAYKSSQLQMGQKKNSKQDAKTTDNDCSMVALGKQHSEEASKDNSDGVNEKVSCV

`O=C(O)C1CN(C2CC[C@]3(Cc4ccccc4Cc4ccccc43)C2)C1` (stereo not given in full): the Activity in the data set with Rattus norvegicus [1] is 0.9%; with Rattus norvegicus [16], 24%; in the data set with Rattus norvegicus [17], 47%; in the data set on Rattus norvegicus [18], 16%; with Rattus norvegicus [19] it was 45%; in the data set with Rattus norvegicus [20], 66%. Also, the Ki in data set [2] was 15.8 nM; in data set [3], 6.31 nM. Besides, the clearance in data set [4] came to 9 mL/min/kg. For the same compound, the Vd in data set [5] came out at 2.1 L/kg. In data set [6], the half-life is 3.1 h. The bioavailability in [7] was found to be 54%. Moreover, the Kp in [8] came to 0.1. For the same compound, the Time in the data set on Rattus norvegicus [9] amounted to 98.1 min; in the data set on Rattus norvegicus [10], 118.6 min; in the data set with Rattus norvegicus [11], 10.7 min. The Cmax in [12] came to 626 ng/mL; in [13], 127 ng/mL; in data set [14] it was 417 ng/mL; in data set [15], 1220 ng/mL.
Take `O=C(O)C1CN(C2CCC3(Cc4ccccc4Oc4ccccc43)C2)C1` (stereo not given): the inhibitory constant (Ki) in [2] and in [3] was 31.6 nM each time. The clearance in data set [21] stood at 13 mL/min/kg. For the same compound, the Vd in [22] was found to be 1.9 L/kg. For the same compound, in data set [23], the half-life was 1.9 h. The same compound displayed a bioavailability in data set [24] of 100%. Also, in data set [25], the Kp stood at 0.2. For the same compound, the Time in the data set on Rattus norvegicus [9] was 120.7 min; with Rattus norvegicus [10] it was 123.2 min; with Rattus norvegicus [11] it was 13.3 min.
Turning to `O=C(O)C1CCN(C2CC[C@]3(Cc4ccccc4Cc4ccccc43)C2)CC1` (stereo not given in full), the Activity with Rattus norvegicus [1] is reported as 0%; in the data set on Rattus norvegicus [16] it was 5.6%; with Rattus norvegicus [17], 18%; in the data set on Rattus norvegicus [18] it was 30%; in the data set on Rattus norvegicus [19], 35%; in the data set with Rattus norvegicus [20], 55%. Moreover, the values for the Ki in data set [2] and in [3] were 79.4 nM and 63.1 nM, respectively. Also, the clearance in data set [21] stood at 21 mL/min/kg. In addition, in data set [22], the Vd stood at 2.9 L/kg. This compound gave a half-life in data set [23] of 1.9 h. In addition, the bioavailability in [24] worked out at 65%. In data set [25], the Kp was 0.5. For the same compound, the Time in the data set with Rattus norvegicus [9] worked out at 94.4 min; with Rattus norvegicus [10], 94.2 min; with Rattus norvegicus [11], 9.7 min. The highest concentration (Cmax) is 216 ng/mL in data set [26], 119 ng/mL in data set [13], 303 ng/mL in data set [14] and 755 ng/mL in [15].
